From ChEMBL document CHEMBL1137671, “Synthesis of 1-(2,6-dichlorophenyl)-3-methylene-1,3-dihydro-indol-2-one derivatives and in vitro anticancer evaluation against SW620 colon cancer cell line” (Eur J Med Chem, 2009) come the findings set out here.

≈ marks a conversion by molar mass, not a printed value.

The nature of assay [1]: Inhibition of FGFR autophosphorylation.
The subject of assay [2] is SW-620. Briefly: Cytotoxicity against human SW620 cells after 3 days by MTT assay. The class given is functional. The conditions noted are these: SW-620, 72 h, read-out: ED50 (the source's name). In short, it runs like this: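 SW620 human colon cancer cells seeded at 10,000 per well and exposed to 1-100 µM for 72 h in a CO₂ incubator, with untreated controls. Then 125 µg MTT per well for 3 h, followed by lysis in 10% SDS-0.01 N HCl. Absorbance was read at 540 nm. % cytotoxicity = (1 − (treated − blank)/control) × 100.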

In assay [1], `O=CN1CCN(c2ccc(/C=C3\C(=O)Nc4ccccc43)cc2)CC1` yielded an IC50 of 10 µM.
For the compound `O=C1/C(=C\c2cccc3ccccc23)c2ccccc2N1c1c(Cl)cccc1Cl`, the EC50 in assay [2] is above 100 µg/mL.
As to `O=C1/C(=C/c2cc3ccccc3nc2Cl)c2ccccc2N1c1c(Cl)cccc1Cl`, the EC50 in assay [2] came to 25 µg/mL (≈ 55.3 µM).
On to `O=C1/C(=C/c2ccc(Cl)cc2)c2ccccc2N1c1c(Cl)cccc1Cl`, for which the EC50 in assay [2] turned out to be 100 µg/mL (≈ 250 µM).
Still for that read-out and setting: to `O=C1/C(=C/c2ccc(Cl)cc2Cl)c2ccccc2N1c1c(Cl)cccc1Cl` belongs 2 µg/mL (≈ 4.6 µM); to `O=C1Cc2ccccc2N1c1c(Cl)cccc1Cl`, above 100 µg/mL.
On the same count and under the same terms, to `O=C1/C(=C/c2ccccc2[N+](=O)[O-])c2ccccc2N1c1c(Cl)cccc1Cl` belongs 90 µg/mL (≈ 219 µM); to `COc1ccc(/C=C2/C(=O)N(c3c(Cl)cccc3Cl)c3ccccc32)cc1`, above 100 µg/mL; to `O=C1/C(=C/c2cccc(Oc3ccccc3)c2)c2ccccc2N1c1c(Cl)cccc1Cl`, 50 µg/mL (≈ 109 µM).
On to `COc1ccc(/C=C2/C(=O)N(c3c(Cl)cccc3Cl)c3ccccc32)cc1OC`, for which, in assay [2], the EC50 came out at 50 µg/mL (≈ 117 µM).
Still for that read-out and setting: the same measure for `CN(C)c1ccc(/C=C2/C(=O)N(c3c(Cl)cccc3Cl)c3ccccc32)cc1`: above 100 µg/mL.
On the same count and under the same terms, the same measure for `O=C1/C(=C/c2c(Cl)cccc2Cl)c2ccccc2N1c1c(Cl)cccc1Cl`: above 100 µg/mL; for `O=C1/C(=C/c2ccccc2)c2ccccc2N1c1c(Cl)cccc1Cl`: 100 µg/mL (≈ 273 µM); for `O=C1/C(=C/c2cccc(Cl)c2)c2ccccc2N1c1c(Cl)cccc1Cl`: 50 µg/mL (≈ 125 µM).
As to `Cc1ccc2cc(/C=C3/C(=O)N(c4c(Cl)cccc4Cl)c4ccccc43)c(Cl)nc2c1C`, the EC50 in assay [2] is above 100 µg/mL.
Take `O=C1/C(=C/c2ccco2)c2ccccc2N1c1c(Cl)cccc1Cl`: the EC50 in assay [2] was above 100 µg/mL.
Still for that read-out and setting: to `Cc1ccc2nc(Cl)c(/C=C3/C(=O)N(c4c(Cl)cccc4Cl)c4ccccc43)cc2c1` belongs 40 µg/mL (≈ 85.9 µM).
Still for that read-out and setting: the same measure for `O=C1/C(=C/c2ccccc2Cl)c2ccccc2N1c1c(Cl)cccc1Cl`: 15 µg/mL (≈ 37.4 µM).
The same measure, in the same setting: to `O=C1/C(=C/c2ccc(O)cc2)c2ccccc2N1c1c(Cl)cccc1Cl` belongs 50 µg/mL (≈ 131 µM).
Take `O=C1/C(=C/c2ccc(F)cc2)c2ccccc2N1c1c(Cl)cccc1Cl`: the EC50 in assay [2] came to 5 µg/mL (≈ 13 µM).
In assay [1], `Cc1c[nH]c(/C=C2\C(=O)Nc3ccccc32)c1CCC(=O)O` displayed a half-maximal inhibitory concentration (IC50) of 10 µM.
